PMC2975065 (Journal of molecular biology, 2010)
Like-named read-outs stand apart in the source and are kept apart here.

Tests used:
DiscII (Discoidin II) [1] = biological target: T1, DiscII (Discoidin II) (Dictyostelium discoideum, UniProt P42530); details: ITC, taken from ref [29]; cited from earlier work
T1 sequence (P42530 1-257): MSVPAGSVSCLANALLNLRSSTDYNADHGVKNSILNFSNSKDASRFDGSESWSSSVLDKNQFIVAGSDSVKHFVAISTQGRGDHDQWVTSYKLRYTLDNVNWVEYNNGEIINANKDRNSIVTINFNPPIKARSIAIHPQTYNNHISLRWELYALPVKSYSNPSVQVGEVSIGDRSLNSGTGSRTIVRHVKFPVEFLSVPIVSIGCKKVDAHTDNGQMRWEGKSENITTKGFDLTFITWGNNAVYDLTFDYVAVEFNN

[2] = biological target: DiscI (Discoidin I, isoform A) (Dictyostelium discoideum, UniProt P02886, S2A); experiment: Isothermal titration microcalorimetry; assay type: binding; details: ITC; for n (stoichiometry, fitted): n fitted to the curve for high affinity ligands
DiscII (Discoidin II) [3] = biological target: T1, DiscII (Discoidin II); experiment: Isothermal titration microcalorimetry; assay type: binding; details: for -TΔS / -ΔG / -ΔH: DiscII, ITC, 25 °C, ligands marked c only one experiment
In short: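 Run on a VP-ITC at 25 °C in 20 mM Tris-HCl pH 7.5, 150 mM NaCl, with sugar and protein in the same buffer. Thirty 10 μL injections of 2–40 mM sugar, 5 min apart, went into 0.15 mM lectin in the cell, stirred at 310 rpm. Sugar-into-buffer controls were run. Data were fitted to a single-site model giving Ka and ΔH (n fixed at 1 for weak ligands), with ΔG and ΔS derived. Runs were at least duplicated, or single where material was short.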

DiscI (Discoidin I) = DiscI (Discoidin I) (Dictyostelium discoideum, UniProt P02886, S2A); experiment: Glycan microarray analysis of Alexa 488-labelled DiscI; assay type: binding; details: DiscI at 0.04 μg ml^-1; printed glycan arrays version 3.1
DiscII (Discoidin II) [4] = biological target: T1, DiscII (Discoidin II); experiment: Glycan microarray analysis of Alexa 488-labelled DiscII; assay type: binding; details: DiscII at 0.5 μg ml^-1; printed glycan arrays version 3.1
In short: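 Recombinant protein labelled with Alexa Fluor 488-TFP following the maker's protocol, then desalted on a polyacrylamide column. Screened on the Consortium for Functional Glycomics printed array v3.1 by the standard procedure, over 0.01–200 μg ml^-1 lectin. Binding read as fluorescence intensity.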

[5] = 20 mM Tris-HCl pH 7.5, 150 mM NaCl, 25 °C, averaged over two or three experiments
[6] = KD, 20 mM Tris-HCl pH 7.5, 150 mM NaCl, 25 °C, averaged over two or three experiments

Sequence of DiscI (Discoidin I) (P02886 whole entry S2A): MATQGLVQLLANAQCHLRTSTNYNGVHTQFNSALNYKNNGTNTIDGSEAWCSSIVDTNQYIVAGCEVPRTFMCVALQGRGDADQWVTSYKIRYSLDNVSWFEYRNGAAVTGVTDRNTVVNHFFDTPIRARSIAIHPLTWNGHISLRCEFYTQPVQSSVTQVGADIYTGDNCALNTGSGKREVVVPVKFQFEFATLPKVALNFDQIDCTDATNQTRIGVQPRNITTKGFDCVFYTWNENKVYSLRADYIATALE
Sequence of DiscI (Discoidin I, isoform A) (P02886 whole entry S2A, canonical isoform): as the sequence (P02886 whole entry S2A) above

| SMILES | Kd [2, 5] [µM] | -TΔS ([2]; 25 °C) [kcal/mol] | -ΔG ([2]; 25 °C) [kcal/mol] | -ΔH ([2]; 25 °C) [kcal/mol] | Kd (DiscII (Discoidin II) [3]) [µM] | -TΔS (DiscII (Discoidin II) [3]) [kcal/mol] | -ΔG (DiscII (Discoidin II) [3]) [kcal/mol] | Kd [2, 6] [µM] | binding on glycan array (fluorescence intensity, in words) (DiscI (Discoidin I)) | Kd ([2]; Kd) [µM] | also measured |
| --- | --- | --- | --- | --- | --- | --- | --- | --- | --- | --- | --- |
| CC(=O)N[C@H]1C(O)O[C@H](CO)[C@H](O)[C@@H]1O (mixture of isomers) [GalNAc, N-acetylgalactosamine] | 302 ± 27 | 3.18 ± 1.43 | 4.78 ± 0.048 | 7.98 ± 1.39 |  |  |  |  |  |  | -TΔS (DiscII (Discoidin II) [1]): 0.837 kcal/mol; -ΔG (DiscII (Discoidin II) [1]): 4.02 kcal/mol; -ΔH (DiscII (Discoidin II) [1]): 4.85 kcal/mol; Kd (DiscII (Discoidin II) [1]): 1120 µM; Kd [2]: 300 µM |
| CC(=O)N[C@H]1C(O)O[C@H](CO)[C@@H](O[C@@H]2O[C@H](CO)[C@H](O)[C@H](O)[C@H]2O)[C@@H]1O (stereo partly drawn) [Gal1β1-4GlcNAc (LacNAc), Galβ1-4GlcNAc] |  | 5.57 ± 0.478 | 3.59 ± 0.048 | 9.18 ± 0.526 | 1220 ± 23 | 4.9 ± 0.096 | 3.99 ± 0.12 | 2390 ± 170 |  |  | Kd (in words) [2]: millimolar range |
| CC(=O)N[C@H]1C(O)O[C@H](CO)[C@H](O)[C@@H]1O[C@@H]1O[C@H](CO)[C@H](O)[C@H](O)[C@H]1O (stereo partly drawn) [Gal1β-3GalNAc, Galβ1-3GalNAc] |  | 4.66 ± 0.359 | 6.24 ± 0.096 | 10.9 ± 0.263 | 1380 | 6.21 | 3.9 | 27.2 ± 4.6 | binds | 27 | -ΔH (DiscII (Discoidin II) [3]): 10.1 kcal/mol; increase in DiscI affinity when compared to GalNAc monosaccharide [2]: tenfold increase; n (stoichiometry, fitted) [2]: 1.03± 0.01 |
| CC(=O)N[C@H]1[C@H](O[C@H]2[C@@H](O)[C@@H](CO)OC(O)[C@@H]2O)O[C@H](CO)[C@H](O)[C@@H]1O (stereo partly drawn) [GalNAcβ1-3Gal] |  | 6.886 ± 0.669 | 5.86 ± 0.072 | 12.7 ± 0.693 | 1110 | 6.88 | 4.02 | 49.4 ± 1.5 | less strongly | ~50 | -ΔH (DiscII (Discoidin II) [3]): 10.9 kcal/mol; increase in DiscI affinity when compared to GalNAc monosaccharide [2]: tenfold increase; n (stoichiometry, fitted) [2]: 0.81 ± 0.01 |
| O=C[C@H](O)[C@@H](O)[C@@H](O)[C@H](O)CO [Galactose, galactose] |  | 4.09 ± 1.79 | 3.3 ± 0.024 | 7.41 ± 1.77 |  |  |  | 3770 ± 200 |  | 3000 to 4000 |  |
| CC(=O)N[C@H]1[C@H](OC[C@H]2OC(O)[C@H](NC(C)=O)[C@@H](O)[C@H]2O)O[C@H](CO)[C@@H](O[C@@H]2O[C@H](CO)[C@H](O)[C@H](O)[C@H]2O)[C@@H]1O (stereo partly drawn) [Galβ1-4GlcNAcβ1-6GalNAc (n° 149), Galβ1-4GlcNAcβ1-6GalNAc] |  |  |  |  |  |  |  |  |  |  | binding on glycan array (fluorescence intensity, in words) (DiscII (Discoidin II) [4]): highest affinity |
| CC(=O)NC1C(OC2C(O)C(CO)OC(O)C2NC(C)=O)OC(CO)C(O)C1O (stereo not drawn) [GlcNAcβ1-3GalNAc (n° 159), GlcNAcβ1-3GalNAc] |  |  |  |  |  |  |  |  | binds |  |  |
| CO[C@H]1O[C@H](CO)[C@H](O)[C@H](O)[C@H]1O [αMeGalactoside] | 8390 ± 700 | 7.29 ± 1.46 | 2.82 ± 0.048 | 10.1 ± 1.41 |  |  |  |  |  |  |  |
| COC1OC(CO)C(O)C(O)C1O (stereo not drawn) [βMeGalactoside, β–Methyl-galactoside] | 2960 ± 270 | 6.19 ± 0.526 | 3.44 ± 0.048 | 9.63 ± 0.574 |  |  |  |  |  |  | -TΔS (DiscII (Discoidin II) [1]): 1.6 kcal/mol; -ΔG (DiscII (Discoidin II) [1]): 4.16 kcal/mol; -ΔH (DiscII (Discoidin II) [1]): 5.81 kcal/mol; Kd (DiscII (Discoidin II) [1]): 952 µM |
